In ChEMBL document CHEMBL1833894, “The effect of a bromide leaving group on the properties of nitro analogs of the duocarmycins as hypoxia-activated prodrugs and phosphate pre-prodrugs for antitumor therapy” (Bioorg Med Chem, 2011):

Assays:
SiHa [1] = experiment: Cytotoxicity against human SiHa cells assessed as reduction in cell density compound treated for 4 hrs under hypoxic condition measured after 5 days by sulforhodamine B assay; type: functional, cell-based
How it was run: (§1)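 Log-phase monolayers exposed to drug for 4 h under aerobic (20% O₂) or anoxic (<20 ppm O₂) conditions, then stained with sulforhodamine B 5 days later. IC50 interpolated as the concentration cutting cell density to 50% of same-plate controls; mean of 3–6 experiments.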

HT-29 [2] = experiment: Ratio IC50 for human HT29 cells under oxic condition to IC50 for human HT29 cells under hypoxic condition; type: functional
How it was run: (§2)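 Oxic IC50 divided by hypoxic IC50 (4 h exposure at 20% O₂ vs <20 ppm O₂, sulforhodamine B read-out 5 days later), taken as means of intraexperiment ratios over 2–6 experiments.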

SiHa [3] = experiment: Ratio IC50 for human SiHa cells under oxic condition to IC50 for human SiHa cells under hypoxic condition; type: functional; how it was run: as §2
HT-29 [4] = experiment: Cytotoxicity against human HT29 cells assessed as reduction in cell density compound treated for 4 hrs under oxic condition measured after 5 days by sulforhodamine B assay; type: functional, cell-based; how it was run: as §1
HT-29 [5] = experiment: Cytotoxicity against human HT29 cells assessed as reduction in cell density compound treated for 4 hrs under hypoxic condition measured after 5 days by sulforhodamine B assay; type: functional, cell-based; how it was run: as §1
SiHa [6] = experiment: Cytotoxicity against human SiHa cells assessed as reduction in cell density compound treated for 4 hrs under oxic condition measured after 5 days by sulforhodamine B assay; type: functional, cell-based; how it was run: as §1
SiHa [7] = experiment: Antitumor activity against human SiHa cells xenografted in CD1-Foxn1nu/nu nude mouse assessed as hypoxic log10 cell kill at 42 umol/kg, iv administered 5 mins after irradiated with gamma-15 Gy measured after 18 hrs; type: functional
How it was run: (§3)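 Male nude mice bearing subcutaneous SiHa tumours, from 10⁷ cultured cells, randomised at a mean diameter of 8–10 mm. Phosphate given iv in phosphate-buffered saline with 4 equiv sodium bicarbonate, 5 min after whole-body cobalt-60 15 Gy. Tumours excised 18 h later for clonogenic assay (log10 clonogens/g), 5 mice per group. Hypoxic log cell kill = radiation + drug versus radiation alone; ANOVA with Holm-Sidak.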

SiHa [8] = experiment: Antitumor activity against human SiHa cells xenografted in CD1-Foxn1nu/nu nude mouse assessed as log10 clonogens/g tumor at 42 umol/kg, iv administered 5 mins after irradiated with gamma-15 Gy measured after 18 hrs (reference value: 5.34 +/- 0.04 to 5.73 +/- 0.15 no unit); type: functional
SiHa [9] = experiment: Antitumor activity against human SiHa cells xenografted in CD1-Foxn1nu/nu nude mouse assessed as log10 clonogens/g tumor at 42 umol/kg, iv measured after 18 hrs (reference value: 7.15 +/- 0.01 to 7.62 +/- 0.2 no unit); type: functional
[10] = Aqueous solubility of the compound; type: physicochemical
SK-OV-3 = experiment: Cytotoxicity against human SKOV3 cells under oxic condition relative to hypoxic condition; type: functional
HT-29 [11] = experiment: Cytotoxicity against human HT29 cells under oxic condition relative to hypoxic condition; type: functional
How it was run: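 Log-phase HT29 monolayers exposed to drug for 4 h under aerobic (20% O₂) or anoxic (<20 ppm O₂) conditions, then sulforhodamine B staining 5 days later. IC50 interpolated as the concentration cutting cell density to 50% of same-plate controls. Ratio = IC50(oxic)/IC50(hypoxic), taken as the mean of intraexperiment ratios over 2–6 experiments.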

SiHa [12] = experiment: Antitumor activity against human SiHa cells xenografted in CD1-Foxn1nu/nu nude mouse assessed as hypoxic log10 cell kill at 30 umol/kg, iv administered 5 mins after irradiated with gamma-15 Gy measured after 18 hrs; type: functional; how it was run: as §3
SiHa [13] = experiment: Antitumor activity against human SiHa cells xenografted in CD1-Foxn1nu/nu nude mouse assessed as log10 clonogens/g tumor at 30 umol/kg, iv measured after 18 hrs (reference value: 7.15 +/- 0.01 to 7.62 +/- 0.2 no unit); type: functional
SiHa [14] = experiment: Antitumor activity against human SiHa cells xenografted in CD1-Foxn1nu/nu nude mouse assessed as log10 clonogens/g tumor at 30 umol/kg, iv administered 5 mins after irradiated with gamma-15 Gy measured after 18 hrs (reference value: 5.34 +/- 0.04 to 5.73 +/- 0.15 no unit); type: functional

| SMILES | IC50 (SiHa [1]) [nM] | Ratio IC50 (HT-29 [2]) | Ratio IC50 (SiHa [3]) | IC50 (HT-29 [4]) [nM] | IC50 (HT-29 [5]) [nM] | IC50 (SiHa [6]) [nM] | LCK (SiHa [7]) | Activity (SiHa [8]) | Activity (SiHa [9]) | further results |
| --- | --- | --- | --- | --- | --- | --- | --- | --- | --- | --- |
| COc1cc2cc(C(=O)N3CC(CBr)c4c3cc([N+](=O)[O-])c3cc(S(=O)(=O)NCCO)ccc43)[nH]c2c(OC)c1OC (configuration not stated) | 270 | 10 | 10 | 12300 | 1350 | 2610 | – | – | – | – |
| O=C(c1cc2cc(OCCN3CCOCC3)ccc2[nH]1)N1CC(CBr)c2c1cc([N+](=O)[O-])c1cc(S(=O)(=O)NCCO)ccc21 (configuration not stated) | 280 | 52 | 43 | 22400 | 440 | 11700 | – | – | – | – |
| COc1ccc(/C=C/C(=O)N2CC(CBr)c3c2cc([N+](=O)[O-])c2cc(S(=O)(=O)NCCOP(=O)(O)O)ccc32)cc1 (configuration not stated) | – | – | – | – | – | – | 0.87 | 4.5 | 7.07 | – |
| O=C(/C=C/c1ccc(OCCN2CCOCC2)cc1)N1CC(CBr)c2c1cc([N+](=O)[O-])c1cc(S(=O)(=O)NCCO)ccc21 (configuration not stated) | 90 | 286 | 41 | 11200 | 80 | 2720 | – | – | – | – |
| CN(C)CCOc1ccc2[nH]c(C(=O)N3CC(CCl)c4c3cc([N+](=O)[O-])c3cc(S(=O)(=O)NCCOP(=O)(O)O)ccc43)cc2c1 (configuration not stated) | – | – | – | – | – | – | 1.83 | 3.9 | 6.89 | solubility [10]: > 2000 µM |
| O=C(c1cc2cc(OCCN3CCOCC3)ccc2[nH]1)N1CC(CBr)c2c1cc([N+](=O)[O-])c1cc(S(=O)(=O)NCCOP(=O)(O)O)ccc21 (configuration not stated) | – | – | – | – | – | – | 2.8 | 2.6 | 6.05 | – |
| CN(C)CCOc1ccc2[nH]c(C(=O)N3CC(CCl)c4c3cc([N+](=O)[O-])c3cc(S(=O)(=O)NCCO)ccc43)cc2c1 (configuration not stated) | 70 | 160 | 46 | 9300 | 90 | 2000 | – | – | – | – |
| COc1ccc(/C=C/C(=O)N2CC(CBr)c3c2cc([N+](=O)[O-])c2cc(S(=O)(=O)NCCO)ccc32)cc1 (configuration not stated) | 120 | >25 | 17 | 2450 | < 100 | 1440 | – | – | – | – |
| COc1cc2cc(C(=O)N3CC(CBr)c4c3cc([N+](=O)[O-])c3cc(S(=O)(=O)NCCOP(=O)(O)O)ccc43)[nH]c2c(OC)c1OC (configuration not stated) | – | – | – | – | – | – | 1.84 | 3.62 | 6.51 | – |
| CN(C)CCOc1ccc2[nH]c(C(=O)N3CC(CCl)c4c3cc([N+](=O)[O-])c3cc(S(N)(=O)=O)ccc43)cc2c1 (configuration not stated) | – | – | – | – | – | – | – | – | – | Ratio (SK-OV-3): 275; Ratio (HT-29 [11]): 330 |
| COc1cc2cc(C(=O)N3CC(CCl)c4c3cc([N+](=O)[O-])c3cc(S(=O)(=O)NCCO)ccc43)[nH]c2c(OC)c1OC (configuration not stated) | 3500 | 2.1 | 16 | 28000 | 11000 | 13000 | – | – | – | – |
| O=C(/C=C/c1ccc(OCCN2CCOCC2)cc1)N1CC(CBr)c2c1cc([N+](=O)[O-])c1cc(S(=O)(=O)NCCOP(=O)(O)O)ccc21 (configuration not stated) | – | – | – | – | – | – | – | – | – | LCK (SiHa [12]): 1.56; Activity (SiHa [13]): 7.01; Activity (SiHa [14]): 3.78 |
| COc1cc2cc(C(=O)N3CC(CCl)c4c3cc([N+](=O)[O-])c3cc(S(=O)(=O)NCCOP(=O)(O)O)ccc43)[nH]c2c(OC)c1OC (configuration not stated) | – | – | – | – | – | – | 0.55 | 4.96 | 7.29 | – |
